# From ChEMBL document CHEMBL4229446, “Development of Novel Monoamine Oxidase-B (MAO-B) Inhibitors with Reduced Blood-Brain Barrier Permeability for the Potential Management of Noncentral Nervous System (CNS) Diseases” (J Med Chem, 2018)
# What was measured:
# [1] = Metabolic stability in human plasma assessed as parent compound remaining at 5 uM after 4 hrs by UPLC-MS/MS analysis; type: ADME, cell-free; settings: read-out: Stability
# Outline: (§1)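 Compound at 5 μM was incubated in mouse or human plasma at 37 °C with shaking. Sampled at 0, 5, 15, 30, 60, 120 and 240 min and stopped with ice-cold acetonitrile/0.1% formic acid containing internal standard. Supernatants analysed by UPLC-MS/MS for parent remaining. Run in triplicate.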
# [2] = Metabolic stability in mouse plasma assessed as parent compound remaining at 5 uM after 4 hrs by UPLC-MS/MS analysis; type: ADME, cell-free; settings: read-out: Stability; outline: as §1
# [3] = Metabolic stability in mouse liver microsomes assessed as parent compound remaining at 1 uM after 60 mins by UPLC-MS/MS analysis; type: ADME, microsome; settings: microsomes, 1 h, 1 µM
# Outline: (§2)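 Compound at 1 μM with 0.5 mg/mL mouse or human liver microsomes in 100 mM potassium phosphate pH 7.4, 3.3 mM MgCl2, 1 mM NADPH, at 37 °C. Started with NADPH; minus-NADPH control run. Stopped at 0, 5, 15, 30, 45 and 60 min with acetonitrile/formic acid plus internal standard. Parent remaining by UPLC-MS/MS, in triplicate.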
# [4] = Metabolic stability in human liver microsomes assessed as parent compound remaining at 1 uM after 60 mins by UPLC-MS/MS analysis; type: ADME, microsome; settings: microsomes, 1 h, 1 µM; outline: as §2
# Mus musculus [5] = assay: Acute toxicity in C57BL/6 mouse assessed as lethargy at 10.8 mg/kg, iv after 1 hr post-injection; type: organism-based; settings: in vivo
# Mus musculus [6] = assay: Acute toxicity in C57BL/6 mouse assessed as piloerection at 10.8 mg/kg, sc after 1 hr post-injection; type: organism-based; settings: in vivo
# [7] = Cmax in C57BL/6 mouse plasma at 10.8 mg/kg, iv administered as single dose measured 24 hrs by UPLC-MS/MS analysis; type: ADME, organism-based; parameters: dose 10.8 mg/kg, route intravenous
# Outline: (§3)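 Plasma extracted by protein precipitation/phospholipid removal; brain weighed, homogenised in 50 mM ammonium formate, extracted in acidified organic solvent, ng/g taken as ng/mL. Quantified by UPLC-MS/MS (MRM); parameters by noncompartmental analysis.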
# [8] = Tmax in C57BL/6 mouse plasma at 10.8 mg/kg, iv administered as single dose measured 24 hrs by UPLC-MS/MS analysis; type: ADME, organism-based; outline: as §3
# [9] = AUClast in C57BL/6 mouse plasma at 10.8 mg/kg, iv administered as single dose measured 24 hrs by UPLC-MS/MS analysis; type: ADME, organism-based; parameters: dose 10.8 mg/kg, route intravenous, time 0 - last; outline: as §3
# [10] = Apparent half-life of the terminal disposition phase in C57BL/6 mouse plasma at 10.8 mg/kg, iv administered as single dose measured 24 hrs by UPLC-MS/MS analysis; type: ADME, organism-based; settings: read-out: t1/2 lambda z (converted); outline: as §3
# [11] = Apparent half-life of the terminal disposition phase in C57BL/6 mouse brain at 10.8 mg/kg, iv administered as single dose measured 24 hrs by UPLC-MS/MS analysis; type: ADME, organism-based; settings: read-out: t1/2 lambda z (converted)
# Outline: (§4)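 21 animals dosed at 0 min, 3 sacrificed at each of 0, 5, 15, 30 min, 1, 4 and 24 h. Plasma was extracted by protein precipitation with phospholipid removal. Brain was weighed, bead-homogenised in 50 mM ammonium formate and extracted in acidified organic solvent. Quantified by UPLC-MS/MS (MRM). Brain ng/g taken as ng/mL. Parameters came from noncompartmental analysis. Kp = AUClast brain/plasma.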
# [12] = Tmax in C57BL/6 mouse brain at 10.8 mg/kg, iv administered as single dose measured 24 hrs by UPLC-MS/MS analysis; type: ADME, organism-based; outline: as §3
# [13] = Cmax in C57BL/6 mouse brain at 10.8 mg/kg, iv administered as single dose measured 24 hrs by UPLC-MS/MS analysis; type: ADME, organism-based; parameters: dose 10.8 mg/kg, route intravenous; outline: as §4
# [14] = AUClast in C57BL/6 mouse brain at 10.8 mg/kg, iv administered as single dose measured 24 hrs by UPLC-MS/MS analysis; type: ADME, organism-based; parameters: dose 10.8 mg/kg, route intravenous, time 0 - last; outline: as §4
# [15] = Ratio of AUClast in brain to plasma in C57BL/6 mouse at 10.8 mg/kg, iv administered as single dose measured 24 hrs by UPLC-MS/MS analysis; type: ADME, organism-based; outline: as §4
# Mus musculus [16] = assay: Acute toxicity in C57BL/6 mouse assessed as lethargy at 10.8 mg/kg, sc after 1 hr post-injection; type: organism-based; settings: in vivo
# Mus musculus [17] = assay: Acute toxicity in C57BL/6 mouse assessed as lethargy at 10.8 mg/kg, po after 1 hr post-injection; type: organism-based; settings: in vivo
# Mus musculus [18] = assay: Acute toxicity in C57BL/6 mouse assessed as piloerection at 10.8 mg/kg, iv after 1 hr post-injection; type: organism-based; settings: in vivo
# Mus musculus [19] = assay: Acute toxicity in C57BL/6 mouse assessed as piloerection at 10.8 mg/kg, po after 1 hr post-injection; type: organism-based; settings: in vivo
smiles,measurement,setting,value
C#CCN(C)[C@H](C)Cc1ccccc1 [SELEGILINE],"remaining at 4 h, 5 µM",[1],55%
same,"remaining at 4 h, 5 µM",[2],61%
same,Stability,[3],Unstable
same,Stability,[4],Unstable
same,Activity,Mus musculus [5],Toxic
same,Activity,Mus musculus [6],Toxic
same,Cmax,[7],0.569 µg/mL
same,Tmax,[8],5 min
same,AUC(0-t) at 24 h,[9],0.242 µg·h/mL
same,half-life,[10],33.6 min
same,half-life,[11],17.4 min
same,Tmax,[12],5 min
same,Cmax,[13],4.22 µg/mL
same,AUC(0-t) at 24 h,[14],1.39 µg·h/mL
same,Kp at 24 h,[15],5.73
same,Activity,Mus musculus [16],Toxic
same,Activity,Mus musculus [17],Toxic
same,Activity,Mus musculus [18],Toxic
same,Activity,Mus musculus [19],Toxic
